Reference: ChEMBL document CHEMBL1128335, “Design and synthesis of piperidine-3-carboxamides as human platelet aggregation inhibitors” (J Med Chem, 1995)

Columns and labels:
Homo sapiens [1] = organism: Homo sapiens; experiment: Inhibitory activity against human platelet aggregation.; assay type: functional
In short: (§1)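 Human citrated PRP (blood:3.2% citrate 8:1; 120g, 15 min, 23 °C), count adjusted to 250 000–300 000/mm^3 with autologous PPP, gassed with 5% CO2/95% air, held at 37 °C. Test compound incubated 4 min. Aggregation triggered with each donor's minimal ADP concentration giving full biphasic response. Light transmission recorded 5.5 min. IC50 from regression of % inhibition on log molar concentration; mean ± SE, 4–6 determinations.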

[2] = Partition coefficient (logP); assay type: physicochemical; conditions: octanol/water
Homo sapiens [3] = organism: Homo sapiens; experiment: Inhibitory activity against human platelet aggregation; Inactive; assay type: functional; in short: as §1
Homo sapiens [4] = organism: Homo sapiens; experiment: Inhibitory activity against human platelet aggregation at 200 uM; assay type: functional

| IC50 (Homo sapiens [1]; Homo sapiens, read-out: IC50) [µM] | logP ([2]; read-out: logP) | Compound | further results |
| --- | --- | --- | --- |
| 51.6 | 5.01 | CCN(CC)C(=S)C1CCCN(Cc2ccc(CN3CCCC(C(=S)N(CC)CC)C3)cc2)C1 (stereo not drawn) |  |
| 757 | 4.21 | CCOC(=O)C1CCCN(Cc2ccc(CN3CCCC(C(=O)OCC)C3)cc2)C1 (stereo not drawn) |  |
| > 500 | 2.45 | O=C(O)C1CCCN(Cc2ccc(CN3CCCC(C(=O)O)C3)cc2)C1 (stereo not drawn) |  |
| 37.7 | 5.76 | CCN(Cc1ccccc1)C(=O)C1CCCN(Cc2ccc(CN3CCCC(C(=O)N(CC)Cc4ccccc4)C3)cc2)C1 (stereo not drawn) |  |
| 354 | 5.43 | CCN(CC)C(=O)C1CCCN(Cc2ccccc2-c2ccccc2CN2CCCC(C(=O)N(CC)CC)C2)C1 (stereo not drawn) |  |
| 478 | 5.43 | CCN(CC)C(=O)C1CCCN(Cc2ccc(-c3ccc(CN4CCCC(C(=O)N(CC)CC)C4)cc3)cc2)C1 (stereo not drawn) |  |
| 18.4 | 5.55 | CCCCN(CC)C(=O)C1CCCN(Cc2ccc(CN3CCCC(C(=O)N(CC)CCCC)C3)cc2)C1 (stereo not drawn) |  |
| 39.3 | 5.55 | CCCN(CCC)C(=O)C1CCCN(Cc2ccc(CN3CCCC(C(=O)N(CCC)CCC)C3)cc2)C1 (stereo not drawn) |  |
| 303 | 8.03 | O=C(C1CCCN(Cc2ccc(CN3CCCC(C(=O)N(Cc4ccccc4)Cc4ccccc4)C3)cc2)C1)N(Cc1ccccc1)Cc1ccccc1 (stereo not drawn) |  |
| 48.8 | 6.59 | CCCCCCN(C)C(=O)C1CCCN(Cc2ccc(CN3CCCC(C(=O)N(C)CCCCCC)C3)cc2)C1 (stereo not drawn) |  |
| 144 | 3.48 | CC(C)N(C)C(=O)C1CCCN(Cc2ccc(CN3CCCC(C(=O)N(C)C(C)C)C3)cc2)C1 (stereo not drawn) |  |
| 34.6 | 3.48 | CCCN(C)C(=O)C1CCCN(Cc2ccc(CN3CCCC(C(=O)N(C)CCC)C3)cc2)C1 (stereo not drawn) |  |
| 58.8 | 5.55 | CC(C)N(C(=O)C1CCCN(Cc2ccc(CN3CCCC(C(=O)N(C(C)C)C(C)C)C3)cc2)C1)C(C)C (stereo not drawn) |  |
| 53.6 | 4.18 | O=C(NCc1ccccc1)C1CCCN(Cc2ccc(CN3CCCC(C(=O)NCc4ccccc4)C3)cc2)C1 (stereo not drawn) |  |
| 32.7 | 2.75 | O=C(C1CCCN(Cc2ccc(CN3CCCC(C(=O)N4CCCC4)C3)cc2)C1)N1CCCC1 (stereo not drawn) |  |
| 7400 | 2.75 | CCN(CC)C(=O)C1CCCN(Cc2ccccc2)C1 (stereo not drawn) |  |
| 217 | 3.49 | CCN(CC)C(=O)C1CCCN(Cc2ccc(Cl)cc2)C1 (stereo not drawn) |  |
| 277 | 8.14 | O=C(C1CCCN(Cc2ccc(CN3CCCC(C(=O)N4CCC(Cc5ccccc5)CC4)C3)cc2)C1)N1CCC(Cc2ccccc2)CC1 (stereo not drawn) |  |
|  | 0.74 | CC(=O)NCC1CCCN(Cc2ccc(CN3CCCC(CNC(C)=O)C3)cc2)C1 (stereo not drawn) |  |
| 1650 | 0.74 | O=C(C1CCCN(Cc2ccc(CN3CCCC(C(=O)N4CCOCC4)C3)cc2)C1)N1CCOCC1 (stereo not drawn) |  |

The remaining lines, values behind:

| Compound | IC50 (Homo sapiens [1]; Homo sapiens, read-out: IC50) [µM] | logP ([2]; read-out: logP) | further results |
| --- | --- | --- | --- |
| COc1cc(CNC(=O)C2CCCN(Cc3ccc(CN4CCCC(C(=O)NCc5cc(OC)c(OC)c(OC)c5)C4)cc3)C2)cc(OC)c1OC (stereo not drawn) | 134 | 4.06 |  |
| CCN(CC)C(=O)C1CCCN(CC2CCC(CN3CCCC(C(=O)N(CC)CC)C3)CC2)C1 (stereo not drawn) | > 1000 | 4.57 |  |
| CC1CCCN(Cc2ccc(CN3CCCC(C)C3)cc2)C1 (stereo not drawn) | > 500 | 4.6 |  |
| CCN(CC)C(=O)C1CCCN(CCCCCCCCCCN2CCCC(C(=O)N(CC)CC)C2)C1 (stereo not drawn) | 207 | 5.92 |  |
| CCN(CC)C(=O)C1CCCN(CCCCCCCCN2CCCC(C(=O)N(CC)CC)C2)C1 (stereo not drawn) | 214 | 4.89 |  |
| CCN(CC)C(=O)C1CCCN(CCCCCCCCCCCCN2CCCC(C(=O)N(CC)CC)C2)C1 (stereo not drawn) | 85.3 | 6.96 |  |
| c1cc(CN2CCCCC2)ccc1CN1CCCCC1 | 8460 | 3.57 |  |
| CCCCCCCCCCN1CCCC(C(=O)N2CCN(C(=O)C3CCCN(CCCCCCCCCC)C3)C(C)C2)C1 (stereo not drawn) | 20.9 |  | logP [2]: 9.58 |
| CCCCCCCCCCN1CCCC(C(=O)N2CCC(C3CCN(C(=O)C4CCCN(CCCCCCCCCC)C4)CC3)CC2)C1 (stereo not drawn) | 25.9 |  | logP [2]: 11.322 |
| CCCCCCCCCCN1CCCC(C(=O)N2CCN(C(=O)C3CCCN(CCCCCCCCCC)C3)CC2)C1 (stereo not drawn) | 16 |  | logP [2]: 9.06 |
| O=C(C1CCCN(Cc2ccc(CN3CCCC(C(=O)N4CCSCC4)C3)cc2)C1)N1CCSCC1 (stereo not drawn) | 311 | 2.89 |  |
| CC(O)C1CCCN(Cc2ccc(CN3CCCC(C(C)O)C3)cc2)C1 (stereo not drawn) | 589 | 2.3 |  |
| CCCCCCCCCCN1CCCC(C(=O)N2CC(C)N(C(=O)C3CCCN(CCCCCCCCCC)C3)CC2C)C1 (stereo not drawn) | 23.8 |  | logP [2]: 10.096 |
| CCN(CC)C(=O)C1CCCN(Cc2ccccc2Cl)C1 (stereo not drawn) | 2810 | 3.49 |  |
| CCN(CC)C(=O)C1CCCN(CN2CC2)C1 (stereo not drawn) | 3250 | 2.43 |  |
| CCCCCCCCCCN1CCCC(C(=O)N(CC)CC)C1 (stereo not drawn) | 242 | 5.76 |  |
| CCCCCCCCCCN1CCCC(NC(=O)C2CCCN(CCCCCCCCCC)C2)C1 (stereo not drawn) |  |  | logP [2]: 9.96; IC50 (Homo sapiens [3]): Not Active |
| CCN(CC)C(=O)C1CCCN(Cc2cccc(Cl)c2)C1 (stereo not drawn) | 1650 | 3.49 |  |
| Br.Br.CCN(CC)C(=O)C1CC(C(=O)N(CC)CC)CN(Cc2ccc(CN3CC(C(=O)N(CC)CC)CC(C(=O)N(CC)CC)C3)cc2)C1 (stereo not drawn) |  | 3.39 | IC50 (Homo sapiens [3]): Not Active |
| O=C(C1CCCN(Cc2ccc(CN3CCCC(C(=O)N4CCCCC4)C3)cc2)C1)N1CCCCC1 (stereo not drawn) | 28.9 | 3.79 |  |
| Br.CCN(CC)C(=O)C1CCCN(Cc2ccc(C(C)(C)C)cc2)C1 (stereo not drawn) |  | 4.83 | IC50 (Homo sapiens [1]): Not Active; inhibition at 200 µM (Homo sapiens [4]): 2% |
| CCCCCCCCCCN1CCCC(C(=S)N(CC)CC)C1 (stereo not drawn) | 358 | 6.53 |  |
| CCCCCN1CCCC(C(=O)N2CCCN(C(=O)C3CCCN(CCCCC)C3)CC2)C1 (stereo not drawn) | 84.6 | 4.63 |  |
| CCCCCCCCCCN1CCCC(C(=O)N2CC(C)N(C(=O)C3CCCN(CCCCCCCCCC)C3)C(C)C2)C1 (stereo not drawn) | 22.9 |  | logP [2]: 10.096 |
